Measurements: ChEMBL document CHEMBL4325893, “Synthesis and antibacterial profiles of targeted triclosan derivatives” (2019)
Converted amounts (≈) assume the structure as drawn.

Key:
Staphylococcus aureus [1] = assay: Antibacterial activity against Staphylococcus aureus ATCC 6538 after 18 hrs; format: functional; settings: ATCC 6538, 18 h
Method in brief: (§1)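 Broth microdilution in Nutrient Broth No. 2; stocks in ethanol diluted to 0.01–128 µg/ml (triclosan) or 0.25–256 µg/ml (glycosides). Overnight 37 °C NB2 cultures diluted 1 in 10^4 in saline and added to the dilutions. Incubation at 37 °C with agitation, OD read every 15 min; MIC is the lowest concentration preventing any OD rise after 18 h.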

Staphylococcus aureus [2] = assay: Antibacterial activity against Staphylococcus aureus ATCC 6538P after 18 hrs; format: functional; method in brief: as §1
Staphylococcus aureus [3] = assay: Antibacterial activity against Staphylococcus aureus ATCC 9144 after 18 hrs; format: functional; settings: ATCC 9144, 18 h; method in brief: as §1
Staphylococcus aureus [4] = assay: Antibacterial activity against Staphylococcus aureus ATCC 25923 after 18 hrs; format: functional; settings: ATCC 25923, 18 h; method in brief: as §1
Staphylococcus aureus [5] = assay: Antibacterial activity against Staphylococcus aureus ATCC 29213 after 18 hrs; format: functional; settings: ATCC 29213, 18 h; method in brief: as §1
Staphylococcus aureus [6] = assay: Antibacterial activity against Staphylococcus aureus NCTC 13758 after 18 hrs; format: functional; settings: NCTC 13758, 18 h; method in brief: as §1
Staphylococcus aureus [7] = assay: Antibacterial activity against Staphylococcus aureus OCC 104 after 18 hrs; format: functional; settings: OCC 104, 18 h; method in brief: as §1
Staphylococcus aureus [8] = assay: Antibacterial activity against Staphylococcus aureus OCC 106 after 18 hrs; format: functional; settings: OCC 106, 18 h; method in brief: as §1
[9] = tested on: Staphylococcus epidermidis; assay: Antibacterial activity against Staphylococcus epidermidis 155 after 18 hrs; format: functional; settings: Staphylococcus epidermidis, 155, 18 h; method in brief: as §1
[10] = tested on: Staphylococcus epidermidis; assay: Antibacterial activity against Staphylococcus epidermidis ATCC 12228 after 18 hrs; format: functional; settings: ATCC 12228, 18 h; method in brief: as §1
[11] = tested on: Staphylococcus epidermidis; assay: Antibacterial activity against Staphylococcus epidermidis ATCC 14990 after 18 hrs; format: functional; settings: ATCC 14990, 18 h; method in brief: as §1
[12] = tested on: Staphylococcus haemolyticus; assay: Antibacterial activity against Staphylococcus haemolyticus OCC 2223 after 18 hrs; format: functional; settings: OCC 2223, 18 h
Method in brief: (§2)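 Broth microdilution in Nutrient Broth No. 2. Ethanol stocks were diluted in broth to 0.01–128 µg/ml for triclosan and 0.25–256 µg/ml for glycosides. Overnight 37°C NB2 cultures were diluted 1 in 10^4 in saline and added to the wells. Plates were incubated at 37°C with OD read every 15 min after agitation. MIC was the lowest concentration giving no OD increase at 18 h.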

[13] = tested on: Staphylococcus saprophyticus; assay: Antibacterial activity against Staphylococcus saprophyticus ATCC 15305 after 18 hrs; format: functional; settings: ATCC 15305, 18 h; method in brief: as §2
Streptococcus agalactiae = assay: Antibacterial activity against Streptococcus agalactiae OCC 182 after 18 hrs; format: functional; settings: OCC 182, 18 h; method in brief: as §2
Streptococcus pneumoniae [14] = assay: Antibacterial activity against Streptococcus pneumoniae 6305 after 18 hrs; format: functional; settings: Streptococcus pneumoniae, 6305, 18 h; method in brief: as §2
Streptococcus pneumoniae [15] = assay: Antibacterial activity against Streptococcus pneumoniae ATCC 49619 after 18 hrs; format: functional; settings: ATCC 49619, 18 h; method in brief: as §2
Streptococcus pyogenes = assay: Antibacterial activity against Streptococcus pyogenes ATCC 19615 after 18 hrs; format: functional; settings: ATCC 19615, 18 h; method in brief: as §2
Streptococcus viridans = assay: Antibacterial activity against Streptococcus viridans OCC 234 after 18 hrs; format: functional; settings: OCC 234, 18 h; method in brief: as §2
[16] = tested on: Salmonella enterica subsp. enterica serovar Abony; assay: Antibacterial activity against Salmonella enterica subspecies enterica serotype Abony NCTC 6017 after 18 hrs; format: functional; settings: NCTC 6017, 18 h; method in brief: as §1
[17] = Antibacterial activity against Salmonella enterica subspecies enterica serotype Arizonae OCC 706 after 18 hrs; format: functional, Salmonella enterica subsp. enterica serovar Arizonae; settings: OCC 706, 18 h; method in brief: as §1
[18] = Antibacterial activity against Salmonella enterica subspecies enterica serotype Dublin OCC 627 after 18 hrs; format: functional, Salmonella enterica subsp. enterica serovar Dublin; settings: OCC 627, 18 h; method in brief: as §1
Salmonella enteritidis = assay: Antibacterial activity against Salmonella enterica subspecies enterica serotype Enteritidis 13076 after 18 hrs; format: functional, Salmonella enterica subsp. enterica serovar Enteritidis; settings: Salmonella enterica, 13076, 18 h; method in brief: as §1
[19] = Antibacterial activity against Salmonella enterica subspecies enterica serotype Indiana OCC 597 after 18 hrs; format: functional, Salmonella enterica subsp. enterica serovar Indiana; settings: OCC 597, 18 h; method in brief: as §1
[20] = Antibacterial activity against Salmonella enterica subspecies enterica serotype Infantis OCC 2133 after 18 hrs; format: functional, Salmonella enterica subsp. enterica serovar Infantis; settings: OCC 2133, 18 h; method in brief: as §1
[21] = Antibacterial activity against Salmonella enterica subspecies enterica serotype Nottingham NCTC 7832 after 18 hrs; format: functional, Salmonella enterica subsp. enterica serovar Nottingham; settings: NCTC 7832, 18 h; method in brief: as §1
[22] = Antibacterial activity against Salmonella enterica subspecies enterica serotype Poona NCTC 4840 after 18 hrs; format: functional, Salmonella enterica subsp. enterica serovar Poona; settings: NCTC 4840, 18 h; method in brief: as §1
[23] = Antibacterial activity against Salmonella enterica subspecies enterica serotype Pullorum OCC 273 after 18 hrs; format: functional, Salmonella enterica subsp. enterica serovar Pullorum; settings: OCC 273, 18 h; method in brief: as §1
Salmonella typhimurium = assay: Antibacterial activity against Salmonella enterica subspecies enterica serotype typhimurium ATCC 14028 after 18 hrs; format: functional, Salmonella enterica subsp. enterica serovar Typhimurium; settings: ATCC 14028, 18 h; method in brief: as §1
[24] = Antibacterial activity against Salmonella enterica subspecies enterica serotype Virchow NCTC 5742 after 18 hrs; format: functional, Salmonella enterica subsp. enterica serovar Virchow; settings: NCTC 5742, 18 h; method in brief: as §1

`OC[C@H]1O[C@H](Oc2cc(Cl)ccc2Oc2ccc(Cl)cc2Cl)[C@H](O)[C@@H](O)[C@@H]1O` showed an MIC (Staphylococcus aureus [1]) of 1 µg/mL (≈ 2.21 µM), an MIC (Staphylococcus aureus [2]) of 1 µg/mL (≈ 2.21 µM) and an MIC (Staphylococcus aureus [3]) of 1 µg/mL (≈ 2.21 µM). The MIC (Staphylococcus aureus [4]) was 1 µg/mL (≈ 2.21 µM), the MIC (Staphylococcus aureus [5]) was 1 µg/mL (≈ 2.21 µM) and the MIC (Staphylococcus aureus [6]) was 1 µg/mL (≈ 2.21 µM). For the same molecule, the MIC (Staphylococcus aureus [7]) was 1 µg/mL (≈ 2.21 µM), the MIC (Staphylococcus aureus [8]) was 1 µg/mL (≈ 2.21 µM) and the MIC [9] was 1 µg/mL (≈ 2.21 µM). The MIC [10] was 1 µg/mL (≈ 2.21 µM), the MIC [11] was 1 µg/mL (≈ 2.21 µM) and the MIC [12] was 1 µg/mL (≈ 2.21 µM). The MIC [13] was 4 µg/mL (≈ 8.86 µM), the MIC (Streptococcus agalactiae) was 128 µg/mL (≈ 283 µM) and the MIC (Streptococcus pneumoniae [14]) was 32 µg/mL (≈ 70.8 µM). It also gave an MIC (Streptococcus pneumoniae [15]) of 32 µg/mL (≈ 70.8 µM), an MIC (Streptococcus pyogenes) of 32 µg/mL (≈ 70.8 µM) and an MIC (Streptococcus viridans) of 128 µg/mL (≈ 283 µM). The MIC [16] was 2 to 8 µg/mL (≈ 4.43 to 17.7 µM), the MIC [17] was 2 to 8 µg/mL (≈ 4.43 to 17.7 µM) and the MIC [18] was 2 to 8 µg/mL (≈ 4.43 to 17.7 µM). For the same molecule, the MIC (Salmonella enteritidis) was 2 to 8 µg/mL (≈ 4.43 to 17.7 µM), the MIC [19] was 2 to 8 µg/mL (≈ 4.43 to 17.7 µM) and the MIC [20] was 2 to 8 µg/mL (≈ 4.43 to 17.7 µM). The MIC [21] was 2 to 8 µg/mL (≈ 4.43 to 17.7 µM), the MIC [22] was 2 to 8 µg/mL (≈ 4.43 to 17.7 µM) and the MIC [23] was 2 to 8 µg/mL (≈ 4.43 to 17.7 µM). For the same molecule, the MIC (Salmonella typhimurium) was 2 to 8 µg/mL (≈ 4.43 to 17.7 µM) and the MIC [24] was 2 to 8 µg/mL (≈ 4.43 to 17.7 µM).
